In the assay the target is T1, Gonadotropin-releasing hormone receptor (Rattus norvegicus, UniProt P30969).
T1 sequence (P30969 whole entry): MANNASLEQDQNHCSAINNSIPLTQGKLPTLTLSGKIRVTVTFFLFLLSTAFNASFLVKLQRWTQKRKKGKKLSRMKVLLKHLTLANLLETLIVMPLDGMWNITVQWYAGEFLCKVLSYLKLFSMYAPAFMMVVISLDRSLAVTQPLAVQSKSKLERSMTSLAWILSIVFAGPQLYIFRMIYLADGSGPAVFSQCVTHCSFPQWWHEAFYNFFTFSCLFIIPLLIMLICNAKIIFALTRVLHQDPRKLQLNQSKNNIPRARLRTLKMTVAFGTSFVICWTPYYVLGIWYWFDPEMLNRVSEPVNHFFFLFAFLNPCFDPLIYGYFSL
Put plainly: Inhibition of the in vitro binding of [125I]-labeled leuprolide to the rat pituitary luteinizing hormone releasing hormone (LHRH) receptor. The essentials:
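Rat pituitary LHRH receptor binding with 125I-labeled leuprolide as radioligand. pKI is the negative log of the analogue concentration inhibiting 50% of tracer binding. Compounds tested as TFA salts.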
The term Ki denotes a dissociation constant, usually derived from enzyme kinetics or from competition with a known ligand. Higher therefore signals lower affinity. `CCNC(=O)[C@H]1CCCN1C(=O)[C@H](CCCN=C(N)N)NC(=O)[C@H](CC(C)C)NC(=O)[C@@H](Cc1c[nH]c2ccccc12)NC(=O)[C@H](Cc1ccc(O)cc1)N(C)C(=O)[C@H](CO)NC(=O)[C@H](Cc1c[nH]c2ccccc12)NC(=O)CCc1ccc(F)cc1` returned a Ki of 0.033 nM.

Regarding `CCNC(=O)[C@H]1CCCN1C(=O)[C@H](CCCN=C(N)N)NC(=O)[C@H](CC(C)C)NC(=O)[C@@H](CCCCNC(=O)c1cccnc1)NC(=O)[C@H](Cc1ccc(O)cc1)N(C)C(=O)[C@H](CO)NC(=O)[C@H](Cc1c[nH]c2ccccc12)NC(=O)CCc1ccc(F)cc1`, the Ki turned out to be 0.017 nM.

Regarding `CCNC(=O)[C@H]1CCCN1C(=O)[C@H](CCCN=C(N)N)NC(=O)[C@H](CC(C)C)NC(=O)[C@@H](Cc1c[nH]c2ccccc12)NC(=O)[C@H](Cc1ccc(O)cc1)NC(=O)[C@H](CO)NC(=O)C(Cc1cccc2ccccc12)NC(=O)CCc1ccc(F)cc1` (stereo partly specified), affinity was put at a Ki of 0.017 nM.

As to `CCNC(=O)[C@H]1CCCN1C(=O)[C@H](CCCN=C(N)N)NC(=O)[C@H](CC(C)C)NC(=O)[C@@H](CCCCNC(=O)c1cccnc1)NC(=O)[C@H](Cc1ccc(O)cc1)N(C)C(=O)[C@H](CO)NC(=O)[C@H](Cc1c[nH]c2ccccc12)NC(=O)CCc1ccc(F)cc1F`, the affinity, expressed as Ki, was 0.02 nM.

In turn, `CCNC(=O)[C@H]1CCCN1C(=O)[C@H](CCCN=C(N)N)NC(=O)[C@H](CC(C)C)NC(=O)[C@@H](CCCCNC(=O)c1cccnc1)NC(=O)[C@H](Cc1ccc(O)cc1)N(C)C(=O)[C@H](CO)NC(=O)[C@H](Cc1c[nH]c2ccccc12)NC(=O)CCc1ccc(Cl)cc1` came in with a Ki of 0.02 nM.

`CCNC(=O)[C@H]1CCCN1C(=O)[C@H](CCCN=C(N)N)NC(=O)[C@H](CC(C)C)NC(=O)[C@@H](Cc1c[nH]c2ccccc12)NC(=O)[C@H](Cc1ccc(O)cc1)NC(=O)[C@H](CO)NC(=O)[C@H](Cc1c[nH]c2ccccc12)NC(=O)CCc1ccc(Cl)cc1` had a Ki of 0.076 nM.

`CCNC(=O)[C@@H]1CCCN1C(=O)[C@H](CCCN=C(N)N)NC(=O)[C@H](CC(C)C)NC(=O)[C@@H](Cc1c[nH]c2ccccc12)NC(=O)[C@H](Cc1ccc(O)cc1)NC(=O)[C@H](CO)NC(=O)[C@H](Cc1c[nH]c2ccccc12)NC(=O)CCc1ccc(F)c(F)c1` came in with a Ki of 0.052 nM.

Consider `CCNC(=O)[C@@H]1CCCN1C(=O)[C@H](CCCN=C(N)N)NC(=O)[C@H](CC(C)C)NC(=O)[C@@H](Cc1c[nH]c2ccccc12)NC(=O)[C@H](Cc1ccc(O)cc1)NC(=O)[C@H](CO)NC(=O)[C@H](Cc1c[nH]c2ccccc12)NC(=O)CCc1ccc(C(F)(F)F)cc1`, for which the Ki stood at 0.275 nM.

Turning to `CC(C)C[C@H](NC(=O)[C@@H](CCCCNC(=O)c1cccnc1)NC(=O)[C@H](Cc1ccc(O)cc1)N(C)C(=O)[C@H](CO)NC(=O)[C@H](Cc1cccc2ccccc12)NC(=O)CCc1ccc(F)cc1)C(=O)N[C@@H](CCCCNC(C)C)C(=O)N1CCC[C@@H]1C(=O)O`, the Ki stood at 0.537 nM.

As for `CCNC(=O)[C@H]1CCCN1C(=O)[C@H](CCCN=C(N)N)NC(=O)[C@H](CC(C)C)NC(=O)[C@@H](CCCCNC(=O)c1cccnc1)NC(=O)[C@H](Cc1ccc(O)cc1)NC(=O)[C@H](CO)NC(=O)C(Cc1c[nH]c2ccccc12)NC(=O)CCc1ccc(F)cc1` (stereo partly specified), the Ki turned out to be 0.347 nM.

`CCNC(=O)[C@@H]1CCCN1C(=O)[C@H](CCCN=C(N)N)NC(=O)[C@H](CC(C)C)NC(=O)[C@@H](Cc1c[nH]c2ccccc12)NC(=O)[C@H](Cc1ccc(O)cc1)NC(=O)[C@H](CO)NC(=O)[C@H](Cc1c[nH]c2ccccc12)NC(=O)c1cc2ccccc2[nH]1` yielded a Ki of 17 nM.

Compound `CCNC(=O)[C@@H]1CCCN1C(=O)[C@H](CCCN=C(N)N)NC(=O)[C@H](CC(C)C)NC(=O)[C@@H](Cc1c[nH]c2ccccc12)NC(=O)[C@H](Cc1ccc(O)cc1)NC(=O)[C@H](CO)NC(=O)[C@@H](Cc1c[nH]c2ccccc12)NC(=O)c1cc2ccccc2[nH]1` came in with a Ki of 0.076 nM.

`CCNC(=O)[C@H]1CCCN1C(=O)[C@H](CCCN=C(N)N)NC(=O)[C@H](CC(C)C)NC(=O)[C@@H](Cc1c[nH]c2ccccc12)NC(=O)[C@H](Cc1ccc(O)cc1)NC(=O)[C@H](CO)NC(=O)[C@H](Cc1cccc2ccccc12)NC(=O)CCc1ccc(F)cc1`: the Ki worked out at 0.017 nM.

As for `CCNC(=O)[C@H]1CCCN1C(=O)[C@H](CCCN=C(N)N)NC(=O)[C@H](CC(C)C)NC(=O)[C@@H](Cc1ccc(O)cc1)NC(=O)[C@@H](Cc1ccc(O)cc1)NC(=O)[C@H](CO)NC(=O)[C@@H](Cc1c[nH]c2ccccc12)NC(=O)CCc1ccc(F)cc1`, the Ki worked out at 0.01 nM.

The compound `CCNC(=O)[C@H]1CCCN1C(=O)[C@H](CCCN=C(N)N)NC(=O)[C@H](CC(C)C)NC(=O)[C@@H](Cc1ccc(Cl)cc1)NC(=O)[C@H](Cc1ccc(O)cc1)NC(=O)[C@H](CO)NC(=O)[C@H](Cc1c[nH]c2ccccc12)NC(=O)CCc1ccc(F)cc1` registered a Ki of 0.018 nM.

Regarding `CCNC(=O)[C@H]1CCCN1C(=O)[C@H](CCCN=C(N)N)NC(=O)[C@H](CC(C)C)NC(=O)[C@@H](Cc1c[nH]c2ccccc12)NC(=O)[C@H](Cc1ccc(O)cc1)NC(=O)[C@H](CO)N(C)C(=O)[C@H](Cc1c[nH]c2ccccc12)NC(=O)CCc1ccc(F)cc1`, affinity was put at a Ki of 0.135 nM.

Compound `CCNC(=O)[C@H]1CCCN1C(=O)[C@H](CCCN=C(N)N)NC(=O)[C@H](CC(C)C)NC(=O)[C@@H](CCCCNC(=O)c1cccnc1)NC(=O)[C@H](Cc1ccc(O)cc1)N(C)C(=O)[C@H](CO)NC(=O)[C@H](Cc1c[nH]c2ccccc12)NC(=O)CCc1cccc(F)c1` yielded a Ki of 0.026 nM.

Compound `CCNC(=O)[C@@H]1CCCN1C(=O)[C@H](CCCN=C(N)N)NC(=O)[C@H](CC(C)C)NC(=O)[C@@H](Cc1c[nH]c2ccccc12)NC(=O)[C@H](Cc1ccc(O)cc1)NC(=O)[C@H](CO)NC(=O)[C@H](Cc1c[nH]c2ccccc12)NC(=O)CCc1cccc(F)c1` came in with a Ki of 1.35 nM.

In turn, `CCNC(=O)[C@@H]1CCCN1C(=O)[C@H](CCCN=C(N)N)NC(=O)[C@H](CC(C)C)NC(=O)[C@@H](Cc1c[nH]c2ccccc12)NC(=O)[C@H](Cc1ccc(O)cc1)NC(=O)[C@H](CO)NC(=O)[C@H](Cc1c[nH]c2ccccc12)NC(=O)CCc1ccc(F)cc1F` had a Ki of 0.04 nM.

`CCNC(=O)[C@@H]1CCCN1C(=O)[C@H](CCCN=C(N)N)NC(=O)[C@H](CC(C)C)NC(=O)[C@@H](Cc1c[nH]c2ccccc12)NC(=O)[C@H](Cc1ccc(O)cc1)NC(=O)[C@H](CO)NC(=O)[C@H](Cc1c[nH]c2ccccc12)NC(=O)c1cc2cc(F)ccc2[nH]1` registered a Ki of 12.3 nM.

Consider `CCNC(=O)[C@H]1CCCN1C(=O)[C@H](CCCN=C(N)N)NC(=O)[C@H](CC(C)C)NC(=O)[C@@H](CCCCNC(=O)c1cccnc1)NC(=O)[C@H](Cc1ccc(O)cc1)NC(=O)[C@H](CO)NC(=O)[C@H](Cc1c[nH]c2ccccc12)NC(=O)CCc1ccc(F)cc1`, for which the Ki was found to be 0.023 nM.

Compound `CCNC(=O)[C@@H]1CCCN1C(=O)[C@H](CCCN=C(N)N)NC(=O)[C@H](CC(C)C)NC(=O)[C@@H](Cc1c[nH]c2ccccc12)NC(=O)[C@H](Cc1ccc(O)cc1)NC(=O)[C@H](CO)NC(=O)[C@H](Cc1ccc(O)cc1)NC(=O)CCc1ccc(F)cc1` displayed a Ki of 0.022 nM.

Compound `CCNC(=O)[C@H]1CCCN1C(=O)[C@H](CCCN=C(N)N)NC(=O)[C@H](CC(C)C)NC(=O)[C@@H](Cc1ccc(O)cc1)NC(=O)[C@@H](Cc1ccc(O)cc1)NC(=O)[C@H](CO)NC(=O)[C@H](Cc1c[nH]c2ccccc12)NC(=O)CCc1ccc(F)cc1` registered an inhibition constant (Ki) of 0.038 nM.

Take `CCNC(=O)[C@H]1CCCN1C(=O)[C@H](CCCN=C(N)N)NC(=O)[C@H](CC(C)C)NC(=O)[C@@H](Cc1c[nH]c2ccccc12)NC(=O)[C@H](Cc1ccc(O)cc1)NC(=O)[C@H](CO)NC(=O)[C@H](Cc1c[nH]c2ccccc12)NC(=O)[C@@H](N)Cc1ccccc1`: the Ki worked out at 83.2 nM.

Compound `CCNC(=O)[C@@H]1CCCN1C(=O)[C@H](CCCN=C(N)N)NC(=O)[C@H](CC(C)C)NC(=O)[C@@H](Cc1c[nH]c2ccccc12)NC(=O)[C@H](Cc1ccc(O)cc1)NC(=O)[C@H](CO)NC(=O)[C@H](Cc1c[nH]c2ccccc12)NC(=O)Cc1ccc(C(F)(F)F)cc1` had a Ki of 0.646 nM.

With `CCNC(=O)[C@H]1CCCN1C(=O)[C@H](CCCCNC(C)C)NC(=O)[C@H](CC(C)C)NC(=O)[C@@H](CCCCNC(=O)c1cccnc1)NC(=O)[C@H](Cc1ccc(O)cc1)N(C)C(=O)[C@H](CO)NC(=O)[C@H](Cc1cccc2ccccc12)NC(=O)CCc1ccc(F)cc1`, the affinity, expressed as Ki, was 0.002 nM.

`CCNC(=O)[C@@H]1CCCN1C(=O)[C@H](CCCN=C(N)N)NC(=O)[C@H](CC(C)C)NC(=O)[C@@H](Cc1c[nH]c2ccccc12)NC(=O)[C@H](Cc1ccc(O)cc1)NC(=O)[C@H](CO)NC(=O)[C@H](Cc1c[nH]c2ccccc12)NC(=O)Cc1ccccc1`: the Ki was determined as 0.832 nM.

Compound `CCNC(=O)[C@H]1CCCN1C(=O)[C@H](CCCN=C(N)N)NC(=O)[C@H](CC(C)C)NC(=O)[C@@H](Cc1c[nH]c2ccccc12)NC(=O)[C@H](Cc1ccc(O)cc1)NC(=O)[C@H](CO)NC(=O)[C@@H]1CCCN1C(=O)CCc1ccc(F)cc1` had a Ki of 0.012 nM.

As for `CC(C)C[C@H](NC(=O)[C@@H](CCCCNC(=O)c1cccnc1)NC(=O)[C@H](Cc1ccc(O)cc1)N(C)C(=O)[C@H](CO)NC(=O)[C@H](Cc1cccc2ccccc12)NC(=O)CCc1ccc(F)cc1)C(=O)N[C@@H](CCCCNC(C)C)C(=O)N1CCC[C@@H]1C(N)=O`, the Ki was determined as 0.016 nM.

Compound `CCNC(=O)[C@H]1CCCN1C(=O)[C@H](CCCN=C(N)N)NC(=O)[C@H](CC(C)C)NC(=O)[C@@H](Cc1c[nH]c2ccccc12)NC(=O)[C@H](Cc1ccc(O)cc1)N(C)C(=O)[C@H](CO)NC(=O)[C@H](Cc1c[nH]c2ccccc12)NC(=O)CCc1ccc(Cl)cc1` gave a Ki of 0.071 nM.

`CCNC(=O)[C@H]1CCCN1C(=O)[C@H](CCCN=C(N)N)NC(=O)[C@H](CC(C)C)NC(=O)[C@@H](Cc1c[nH]c2ccccc12)NC(=O)[C@H](Cc1ccc(O)cc1)N(C)C(=O)[C@H](CO)NC(=O)[C@H](Cc1c[nH]c2ccccc12)NC(=O)CCc1ccc(F)cc1F`: the Ki came to 0.039 nM.

For the origin of these results see BindingDB's records for doi:10.1021/jm00031a021 (Tap Pharmaceuticals, 1994).
